Calls of active or inactive are those of the source.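 Rule for the calls, unless noted: active = viability at or below 10% of carrier control in both of two separate runs; inconclusive = viability at or below 10% in only one of the two runs; inactive = the rest.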
Assays:
[1] = reducers of endogenous Her2 protein level, primary screen, SKBR3 breast tumor cells, AlphaScreen, ATP viability (AID 461;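 active = Her2 level under about 52% in both replicate screens, with viability over 70% of control, limit read from the data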;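 for Her2 level: lower value means less Her2 protein in the cells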;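 for viability: percent of carrier control wells set as 100% viability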); details: 18-24 h, measured here: SKBR3 viability, ATP luminescence, at 10 µM
[2] = target: Receptor tyrosine-protein kinase erbB-2 (Homo sapiens) (UniProt P04626); assay: as above; details: 18-24 h, at 10 µM, stronger effect = lower value
[3] = SK-BR-3 cell growth inhibitors, pilot screen, 24 h, human (AID 572); details: SK-BR-3 viability, CellTiter-Glo luminescence, at 10 µM, stronger effect = lower value;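 note: compound exposure lasted between 18 and 24 h rather than exactly 24 h; 100% = carrier-treated control wells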
[4] = HUVEC growth inhibition – cell-based, human, primary screen (AID 575;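 active = viability at or below 30% in both replicate assays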;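 note: 100% = median of untreated cell wells with 0.1% DMSO on each plate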); details: HUVEC proliferation, CellTiter-Glo luminescence, 72 h; at 10 µM; stronger effect = lower value
Summary of the method: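 System: primary human umbilical vein endothelial cells; Quantity: 1250 endothelial cells in each well; Buffer or medium: supplemented EBM, 2% fetal bovine serum; Doses: one dose, 10 µM final, 0.1% DMSO; Incubation: 72 h compound incubation; Technique: ATP-based CellTiter-Glo luminescent read; Evaluation: percent of median DMSO-control luminescence; Controls: vehicle and MePR control wells.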

[5] = growth inhibitors of H69AR lung tumor, primary screen, human, duplicate replicates (AID 580;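 active = viability at or under a set limit in both replicates, limit being median viability minus 3 SD, cut at about 48% in these data, passing the limit was not always enough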;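 note: 100% = mean luminescence of untreated wells and 0% = no signal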); details: H69AR lung tumor cells viability, ATP luminescence, 72 h; at 10 µM; stronger effect = lower value
[6] = reversal of MRP1-mediated doxorubicin resistance, pilot screen, H69AR cells, doxorubicin co-treatment (AID 601;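 active = viability loss from added drug above about 55%, and viability with drug at most 40%, in both replicates, limit read from the data, passing the limit was not always enough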); details: CellTiter-Glo, 72 h, at 10 µM; for differential viability (reversal): stronger effect = higher value
[7] = 384-well plate pilot, post-Golgi transport modulator project, inhibition of yeast transport mutant growth (AID 636; in the data active = inhibition above about 31%); details: absorbance 615 nm, about 18 h, stronger effect = higher value
[8] = growth suppression of yeast trafficking mutant, preliminary HTS, modulators of trafficking downstream of Golgi apparatus project, 1536-format plate, OD 615 nm (AID 637; in the data active = inhibition above about 30%); details: yeast transport mutant growth, absorbance 615 nm, 18 h; stronger effect = higher value
[9] = H69AR cells + 2 uM doxorubicin, measured here: viability with 2 uM doxorubicin, stronger effect = lower value
[10] = H69AR cells, compound alone cytotoxicity

Receptor tyrosine-protein kinase erbB-2 (Homo sapiens), sequence (P04626 whole entry, looked up): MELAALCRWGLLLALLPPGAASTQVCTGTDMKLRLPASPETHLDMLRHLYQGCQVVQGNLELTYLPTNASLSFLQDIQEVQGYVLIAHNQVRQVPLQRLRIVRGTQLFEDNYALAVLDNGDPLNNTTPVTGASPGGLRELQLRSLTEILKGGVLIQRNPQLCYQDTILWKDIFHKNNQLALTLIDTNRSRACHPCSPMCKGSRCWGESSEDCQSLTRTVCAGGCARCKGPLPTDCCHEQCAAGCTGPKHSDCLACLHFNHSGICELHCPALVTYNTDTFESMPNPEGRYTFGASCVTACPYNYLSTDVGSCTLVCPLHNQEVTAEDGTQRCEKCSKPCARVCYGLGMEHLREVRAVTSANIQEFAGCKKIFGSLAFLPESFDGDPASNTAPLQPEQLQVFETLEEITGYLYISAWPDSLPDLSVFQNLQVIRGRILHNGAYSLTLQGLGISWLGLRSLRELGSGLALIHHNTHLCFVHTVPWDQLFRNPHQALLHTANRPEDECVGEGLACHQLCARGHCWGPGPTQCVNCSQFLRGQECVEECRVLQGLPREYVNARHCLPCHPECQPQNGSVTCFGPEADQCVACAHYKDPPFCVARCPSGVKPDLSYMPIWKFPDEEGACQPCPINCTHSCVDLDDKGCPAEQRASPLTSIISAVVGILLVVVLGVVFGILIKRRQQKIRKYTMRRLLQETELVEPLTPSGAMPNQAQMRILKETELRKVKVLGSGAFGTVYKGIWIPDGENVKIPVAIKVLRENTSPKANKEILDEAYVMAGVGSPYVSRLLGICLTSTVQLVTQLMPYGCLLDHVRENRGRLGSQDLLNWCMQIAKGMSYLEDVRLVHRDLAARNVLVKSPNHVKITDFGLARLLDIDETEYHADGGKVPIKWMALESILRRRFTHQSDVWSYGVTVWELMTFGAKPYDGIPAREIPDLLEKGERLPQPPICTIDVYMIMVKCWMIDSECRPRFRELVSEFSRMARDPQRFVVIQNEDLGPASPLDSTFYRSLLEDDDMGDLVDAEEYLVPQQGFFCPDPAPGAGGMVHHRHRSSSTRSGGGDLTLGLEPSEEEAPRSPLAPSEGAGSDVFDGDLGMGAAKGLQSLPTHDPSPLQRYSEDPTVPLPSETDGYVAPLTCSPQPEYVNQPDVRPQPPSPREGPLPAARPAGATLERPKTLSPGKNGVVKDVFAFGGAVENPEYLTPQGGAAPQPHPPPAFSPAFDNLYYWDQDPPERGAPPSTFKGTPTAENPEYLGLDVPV

Compound	viability [1] [%]	Her2 level [2]	viability [3]	viability [4]	viability [5]	differential viability (reversal) ([6]; H69AR cells + 2 uM doxorubicin)	viability [6, 9] [%]	viability [6, 10] [%]	inhibition [7]	inhibition [8]
CCn1c(SCC(=O)Nc2nc(C)cs2)nnc1-c1ccco1	106	87.5% (inactive)	106% (inactive)	110% (inactive)	92% (inactive)	4.38% (inactive)	87.7	92	-3.33% (inactive)	-2% (inactive)
CC(=O)c1cccc(NC(=O)c2ccc(NS(C)(=O)=O)cc2)c1	118	80.5% (inactive)	118% (inactive)	97.7% (inactive)	83.6% (inactive)	-1.39% (inactive)	85	83.6	-3.95% (inactive)	1.75% (inactive)
CCCCCOC(=O)CSc1nnc(-c2cc(OC)c(OC)c(OC)c2)o1	84.5	69.5% (inactive)	84.5% (inactive)	104% (inactive)	104% (inactive)	10.6% (inactive)	93.2	104	-5% (inactive)	-6.5% (inactive)
CN(Cc1cccs1)c1ncnc2sccc12	112	78.5% (inactive)	112% (inactive)	70.7% (inactive)	92.4% (inactive)	-0.54% (inactive)	93	92.4	-4.87% (inactive)	1.27% (inactive)
CN(C)S(=O)(=O)c1ccc(S(=O)(=O)Nc2ccc3c(c2)oc2ccccc23)cc1	79.5	97% (inactive)	79.5% (inactive)	59.2% (inactive)	73.2% (inactive)	-2.9% (inactive)	76.1	73.2	2.11% (inactive)	-3.64% (inactive)
Cn1c(=O)[nH]c(=O)c2[nH]c(NCCCN3CCOCC3)nc21	93.5	85.5% (inactive)	93.5% (inactive)	92.1% (inactive)	101% (inactive)	16.1% (inactive)	85	101	-2.47% (inactive)	-0.79% (inactive)
Cc1ccc(-c2nn(C)c(=O)c3ccccc23)cc1S(=O)(=O)N1CCOCC1	77	83% (inactive)	77% (inactive)	83.8% (inactive)	92.8% (inactive)	16% (inactive)	76.8	92.8	-5.07% (inactive)	-3.06% (inactive)
O=S(=O)(Nc1ccc(Cc2ccncc2)cc1)N1CCCC1	88	94% (inactive)	88% (inactive)	104% (inactive)	92.4% (inactive)	-6.24% (inactive)	98.6	92.4	-3.92% (inactive)	-1.97% (inactive)
Cc1cc(C)n2cc(CSc3nnnn3C)nc2n1	84.5	92% (inactive)	84.5% (inactive)	87.8% (inactive)	85.7% (inactive)	-0.355% (inactive)	86	85.7	0.51% (inactive)	6.17% (inactive)
CCOc1cc(-c2nc3ccccn3c2NCC2CCCO2)ccc1O (stereo not given)	69.5	111% (inactive)	69.5% (inactive)	88.7% (inactive)	40.7% (active)	5.11% (inactive)	35.6	40.7	4.27% (inactive)	24% (inactive)
CCOC(=O)C1CCN(C(=O)CSc2n[nH]c(=O)[nH]c2=O)CC1	109	90% (inactive)	109% (inactive)	94.6% (inactive)	102% (inactive)	5.61% (inactive)	96.7	102	-8.51% (inactive)	3.67% (inactive)
O=C(CN1CCN(C(=O)c2ccccc2)CC1)Nc1ncc(Br)cc1Br	76.5	100% (inactive)	76.5% (inactive)	92.2% (inactive)	77.9% (inactive)	-6.92% (inactive)	84.8	77.9	-2.4% (inactive)	-5.74% (inactive)
Cn1c(=O)c(C(=O)Nc2cccnc2)c(O)c2ccccc21	81	59.5% (inactive)	81% (inactive)	105% (inactive)	88.4% (inactive)	-9.81% (inactive)	98.2	88.4	-3.65% (inactive)	2.46% (inactive)
CN(C)C(=O)Cn1c(SCC(=O)NC2CCCCC2)nc2ccccc21	72	76% (inactive)	72% (inactive)	101% (inactive)	102% (inactive)	14.8% (inactive)	87.5	102	-6.08% (inactive)	0.16% (inactive)
OCCn1c(-c2ccc3c(c2)OCO3)csc1=Nc1ccccc1	97	71.5% (inactive)	97% (inactive)	51.4% (inactive)	88.7% (inactive)	-2.46% (inactive)	91.2	88.7	-4.4% (inactive)	5.9% (inactive)
CCOc1ccc(S(=O)(=O)Nc2ccccc2C(=O)Nc2ccccc2N2CCOCC2)cc1	104	97.5% (inactive)	104% (inactive)	74.5% (inactive)	93.4% (inactive)	2.71% (inactive)	90.7	93.4	-6.67% (inactive)	3.06% (inactive)
